High-throughput results as filed in PubChem BioAssay.
A selection: hits, their analogues and other compounds. The true share with any hit is near 2.7%.
PAD4 inh: blocks human protein arginine deiminase 4; recombinant PAD4, RCA probe fluorescence polarization; inhibition, % at 6.36 µM; 330,000 tested, 0.41% active; AID 485272;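 active = percent inhibition above a cutoff equal to the mean of all tested compounds plus 3 SD, cut at about 15% in these data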;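 note: 0% = PAD4 with RCA probe and DMSO and 100% = probe without PAD4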
Target sequence (Q9UM07 whole entry, looked up): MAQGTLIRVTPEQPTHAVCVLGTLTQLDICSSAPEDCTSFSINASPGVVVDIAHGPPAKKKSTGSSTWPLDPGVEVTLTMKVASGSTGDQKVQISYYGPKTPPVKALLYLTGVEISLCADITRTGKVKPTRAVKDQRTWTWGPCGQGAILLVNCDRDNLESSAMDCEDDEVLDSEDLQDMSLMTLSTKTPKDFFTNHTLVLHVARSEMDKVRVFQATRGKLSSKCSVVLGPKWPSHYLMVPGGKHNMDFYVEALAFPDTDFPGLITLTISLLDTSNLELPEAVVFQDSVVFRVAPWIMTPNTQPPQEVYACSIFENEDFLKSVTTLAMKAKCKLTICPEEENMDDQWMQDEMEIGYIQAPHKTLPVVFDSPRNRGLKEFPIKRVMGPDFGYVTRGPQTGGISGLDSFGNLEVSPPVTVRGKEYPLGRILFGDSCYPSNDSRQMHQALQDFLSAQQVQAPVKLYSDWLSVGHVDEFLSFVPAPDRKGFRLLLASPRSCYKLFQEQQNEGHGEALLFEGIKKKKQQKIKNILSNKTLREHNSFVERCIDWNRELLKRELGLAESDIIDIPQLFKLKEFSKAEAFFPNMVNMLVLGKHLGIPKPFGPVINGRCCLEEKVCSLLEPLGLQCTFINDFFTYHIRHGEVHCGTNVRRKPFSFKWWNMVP
PRMT1 inh: PRMT1 (human) inhibition, primary screen. recombinant PRMT1, activity-based probe fluorescence polarization. AID 652257. 370,000 tested, 1.3% active. inhibition, % at 2.79 µM. Q99873;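 active = inhibition above about 21% made by adding two undisclosed values, limit read from the data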
GSTO1 inh: GSTO1 inhibition, counter-screen for RBBP9 inhibitors; P78417; recombinant GSTO1, activity-based probe fluorescence polarization; inhibition, % at 5.96 µM; 300,000 tested, 1.1% active;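 active = inhibition above the campaign mean inhibition plus 3 SD, cut at about 35% in these data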;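 note: 0% = GSTO1-1 with DMSO and 100% = wells lacking GSTO1-1 enzyme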
RBBP9 inhibitor: human RBBP9 hydrolase inhibition; inhibition, % at 7.94 µM; recombinant RBBP9, FP-Rh probe fluorescence polarization; 220,000 tested, 0.2% active; O75884;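 active = inhibition above the campaign mean of all tested compounds plus 3 SD, cut at about 14% in these data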;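 note: plate controls were DMSO wells with RBBP9 for no effect and wells lacking RBBP9 protein for full effect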
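system = RBBP9 protein | input = RBBP9 at 2.5 µM in dispensed solution, before mixing | measured by = fluorescence polarization (mP), excitation 525 nm, emission 598 nm | incubation = enzyme-compound preincubation 30 min, then probe labeling 45 min, 25 °C | buffer or medium = Tris-NaCl-Pluronic buffer, pH 8.0 | compound = single dose 7.94 µM | also added = FP-Rh probe, 375 nM dispensing solution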
SIAE primary: blocks human sialic acid acetylesterase; 370,000 tested, 0.69% active; SIAE FP-Rh probe binding, fluorescence polarization; inhibition, % at 9.66 µM;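 active = inhibition above a cutoff: mean of compounds within the control limits plus 3 SD of those, cut at about 17% in these data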;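 note: 0% = plate median of compound wells and 100% = probe without SIAE protein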
PRMT1 inh conf: confirmation of human PRMT1 inhibitors | recombinant His-PRMT1, activity-based probe fluorescence polarization | AID 687036 | 3,300 tested, 42% active | shares compounds with PRMT1 inh | inhibition, % at 2.79 µM;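 active = mean inhibition across replicates above the hit cutoff derived for the earlier primary screen, cut at about 22% in these data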
Numbers without * were called inactive.

Screening O=C(NCc1ccncc1)C1Cc2c(-c3ccc4c(c3)OCO4)ccnc2O1 (stereo not drawn) returned PRMT1 inh 40*, SIAE primary 3 and PRMT1 inh conf 11.
Screening COc1cccc(NC(=O)CN(C)C(=O)c2cc(-c3ccc(C)o3)nc3ccccc23)c1 returned PAD4 inh 1, PRMT1 inh 51*, SIAE primary -11 and PRMT1 inh conf 12.
For O=c1c2ccccc2sn1-c1ccc(Cl)cc1 the results were PRMT1 inh 90*, SIAE primary 3 and PRMT1 inh conf 86*.
For Cc1ccc(C2=NC3(CCCC3)N=C2SCC(=O)Nc2ccc3c(c2)OCCO3)cc1 the results were PAD4 inh 2, PRMT1 inh 55*, GSTO1 inh -3, RBBP9 inhibitor -6, SIAE primary -2 and PRMT1 inh conf 47*.
COc1ccc(N2C(=O)CC(N(C)CCc3ccc(OC)c(OC)c3)C2=O)cc1 (stereo not drawn) was read as PAD4 inh 2, PRMT1 inh 48*, GSTO1 inh 3, RBBP9 inhibitor 1, SIAE primary -1 and PRMT1 inh conf 3.
For CN(CC1COc2ccccc2O1)C(=S)NC1CCCCC1 (stereo not drawn) the results were PAD4 inh -3, PRMT1 inh 2, GSTO1 inh -1, RBBP9 inhibitor 1 and SIAE primary -5.
For CN(C(=O)CNC(=O)c1ccccc1OCC(=O)Nc1ccc(I)cc1)c1ccccc1 the results were PRMT1 inh 31*, SIAE primary -1 and PRMT1 inh conf -3.
Screening CN1CCN(C(=O)CCC(=O)NCc2ccc(F)cc2)CC1 returned PAD4 inh 1, PRMT1 inh 3, GSTO1 inh -5 and SIAE primary -8.
Screening O=S(=O)(NC1CC1)c1ccc(S(=O)(=O)N2CCCC(c3nc(-c4cccnc4)no3)C2)cc1 (stereo not drawn) returned PAD4 inh 3, PRMT1 inh 5, GSTO1 inh -3, RBBP9 inhibitor -9 and SIAE primary -9.
For Fc1cccc(Cc2c(-c3ccco3)nc3c4ccccc4ccn23)c1 the results were PRMT1 inh 30*, SIAE primary 0 and PRMT1 inh conf 10.
O=c1c2c(-c3ccco3)csc2nc(SCc2cn3cccnc3n2)n1-c1ccccc1 was read as PAD4 inh -12, PRMT1 inh 37*, GSTO1 inh -4, RBBP9 inhibitor -5, SIAE primary -6 and PRMT1 inh conf 1.
Cc1cc(NC(=O)CSc2nc3[nH]c(=O)cc(O)c3s2)ccc1Br was read as PRMT1 inh 8 and SIAE primary -16.
O=C(/C=C/c1ccccc1)Nc1ccc2c(c1)OCCO2 was read as PAD4 inh -4, PRMT1 inh 1, GSTO1 inh -3, RBBP9 inhibitor 0 and SIAE primary -5.
Screening Cc1cc2nc(-c3ccco3)c(Cc3ccccc3C(F)(F)F)n2c(C)c1Br returned PRMT1 inh 36*, SIAE primary -7 and PRMT1 inh conf 17.
`COc1ccc(S(=O)(=O)/N=C2/NC(=O)/C(=C/c3ccco3)S2)cc1` gave PAD4 inh -6, PRMT1 inh 47*, GSTO1 inh 6, RBBP9 inhibitor -6, SIAE primary -23 and PRMT1 inh conf 6.
`COc1ccc(C(=O)Nc2cc(C(=O)c3ccccc3)c(C)oc2=O)cc1` gave PAD4 inh 0, PRMT1 inh 57*, GSTO1 inh -3, RBBP9 inhibitor -13, SIAE primary -5 and PRMT1 inh conf 3.
COc1cc(CNC(C)(C)CO)ccc1OCC(=O)NC(C)(C)C was read as PAD4 inh -3, PRMT1 inh -2, GSTO1 inh -4, RBBP9 inhibitor -10 and SIAE primary 6.
CC(C)c1ccccc1NC(=O)COC(=O)C1(C)CC1(Cl)Cl (stereo not drawn) was read as PAD4 inh -2, PRMT1 inh 0, GSTO1 inh -5, RBBP9 inhibitor -6 and SIAE primary 2.
For CC1CCc2[nH]c3ccc(C(=O)N(C)CC(=O)Nc4ccccc4Br)cc3c2C1 (stereo not drawn) the results were PAD4 inh 0, PRMT1 inh -2, GSTO1 inh -1 and SIAE primary 5.
For COc1cc(/C=C2/C(=O)NN(c3ccc(C)c(Cl)c3)C2=O)cc([N+](=O)[O-])c1O the results were PRMT1 inh 28*, SIAE primary -2 and PRMT1 inh conf 16.
`O=C(C1CCC1)N1CCC(c2nc3c(nnn3Cc3c(F)cccc3Cl)c(=O)[nH]2)CC1` gave PAD4 inh 1, PRMT1 inh 3, GSTO1 inh -1, RBBP9 inhibitor -7 and SIAE primary -6.
Screening Cc1nnc(NC(=O)CCSCCC(=O)Nc2nnc(C)s2)s1 returned PAD4 inh 0, PRMT1 inh 29*, GSTO1 inh 2, RBBP9 inhibitor 12, SIAE primary -4 and PRMT1 inh conf 30*.
`COc1ccc(CCNC(=O)Nc2ccc3nc([C@@H]4O[C@H](CO)[C@@H](O)[C@H](O)[C@H]4O)[nH]c3c2)cc1Br` gave PRMT1 inh -2 and SIAE primary 0.
For CCCC(=NCc1ccccc1)C1=C(O)C(C(=O)OC)C(C)(C)CC1=O (stereo not drawn) the results were PAD4 inh 0, PRMT1 inh -1, GSTO1 inh 4, RBBP9 inhibitor -5 and SIAE primary -5.
Cc1cc(C)cc(N2C(=O)CC(Sc3nnnn3-c3ccccc3)C2=O)c1 (stereo not drawn) was read as PAD4 inh -2, PRMT1 inh 56*, GSTO1 inh 1, RBBP9 inhibitor 6, SIAE primary -2 and PRMT1 inh conf 55*.
For Cc1nc(Cl)c2c(n1)NC1=C(O2)C(=O)CCC1 the results were PAD4 inh 10, PRMT1 inh 36*, GSTO1 inh 10, RBBP9 inhibitor 1, SIAE primary 3 and PRMT1 inh conf 48*.
`C/C=C/c1cnc2c(c1)C(=O)N([C@@H](C)CO)C[C@H](C)[C@@H](CN(C)S(=O)(=O)c1ccc(C)cc1)O2` gave PRMT1 inh -2 and SIAE primary 7.
Cc1oc(=O)c(NC(=O)c2cccc(Cl)c2)cc1C(=O)c1ccccc1 was read as PAD4 inh -3, PRMT1 inh 51*, GSTO1 inh -3, RBBP9 inhibitor -10, SIAE primary -5 and PRMT1 inh conf 24*.
`Cc1nc2sc(C(c3ccco3)N3CCN(c4cccc(Cl)c4)CC3)c(O)n2n1` (stereo not drawn) gave PAD4 inh -2, PRMT1 inh 65*, GSTO1 inh 2, RBBP9 inhibitor -7, SIAE primary -2 and PRMT1 inh conf 1.
COc1ccc2c(c1)C(C)CC(C)(C)N2C(=O)Nc1ccccc1 (stereo not drawn) was read as PAD4 inh 1, PRMT1 inh 6, GSTO1 inh 5 and SIAE primary 7.
For CCOc1ccccc1NC(=O)CC(O)(C(F)(F)F)C(F)(F)F the results were PAD4 inh -2, PRMT1 inh 1, GSTO1 inh 2, RBBP9 inhibitor -5 and SIAE primary 2.
Cc1cc(-c2ccc(F)cc2)n2ncc(-c3ccccc3)c2n1 was read as PRMT1 inh 1 and SIAE primary 0.
